Several values for one entry are separate records, joined by “and”; a condition that tells them apart may be missing. Equal entries are not always repeated.
Legend:
[1] = tested on: Rattus norvegicus; test: Biodistribution in Rat lung after 30 minutes of iv administration; assay type: ADME, organism-based; conditions: in vivo, 0.5 h
How it was run: (§1)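 125I-labeled compound solubilized in normal saline with Tween-20 and given iv to rats, about 5-30 μCi (9-83 μg) per animal. Three to five rats per time point. Rats killed by exsanguination under ether anesthesia at 5 min, 30 min or 24 h. Organs minced, blotted free of blood and counted for radioiodine. Lines with "per g" are % administered dose per gram ± SEM.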

[2] = tested on: Rattus norvegicus; test: Biodistribution in Rat liver after 5 minutes of iv administration; assay type: ADME, organism-based; conditions: in vivo; how it was run: as §1
[3] = tested on: Rattus norvegicus; test: Biodistribution in Rat lung after 24 hours of iv administration; assay type: ADME, organism-based; conditions: in vivo; how it was run: as §1
[4] = tested on: Rattus norvegicus; test: Biodistribution in Rat lung after 5 minutes of iv administration; assay type: ADME, organism-based; conditions: in vivo; how it was run: as §1
[5] = tested on: Rattus norvegicus; test: Biodistribution in Rat blood after 24 hours of iv administration; assay type: ADME, organism-based; conditions: in vivo; how it was run: as §1
[6] = tested on: Rattus norvegicus; test: Biodistribution in Rat blood after 30 minutes of iv administration; assay type: ADME, organism-based; conditions: in vivo, 0.5 h; how it was run: as §1
[7] = tested on: Rattus norvegicus; test: Biodistribution in Rat blood after 5 minutes of iv administration; assay type: ADME, organism-based; conditions: in vivo; how it was run: as §1
[8] = tested on: Rattus norvegicus; test: Biodistribution in Rat heart after 24 hours of iv administration; assay type: ADME, organism-based; conditions: in vivo; how it was run: as §1
[9] = tested on: Rattus norvegicus; test: Biodistribution in Rat heart after 30 minutes of iv administration; assay type: ADME, organism-based; conditions: in vivo, 0.5 h; how it was run: as §1
[10] = tested on: Rattus norvegicus; test: Biodistribution in Rat heart after 5 minutes of iv administration; assay type: ADME, organism-based; conditions: in vivo; how it was run: as §1
[11] = tested on: Rattus norvegicus; test: Biodistribution in Rat liver after 24 hours of iv administration; assay type: ADME, organism-based; conditions: in vivo; how it was run: as §1
[12] = tested on: Rattus norvegicus; test: (§2) Biodistribution in Rat liver after 30 minutes of iv administration; assay type: ADME, organism-based; conditions: in vivo, 0.5 h; how it was run: as §1
[13] = tested on: Rattus norvegicus; test: as §2; assay type: ADME, organism-based; conditions: in vivo, 0.5 h; how it was run: as §1; remark: listed apart in the source
[14] = tested on: Rattus norvegicus; test: Compound was evaluated for the lipid soluble radioactivity extracted from rat plasma at 24 hr after intravenous administration.; assay type: functional
How it was run: (§3)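 Liver and plasma taken 0.5 or 24 h after iv dosing of 125I-labeled compound in rats (n = 3-5). Extracted by a modified Folch procedure; value is % lipid (CHCl3/MeOH)-extractable radioactivity ± SEM. Extracts run on TLC in hexane/ethyl acetate 5:2 against unlabeled standard, then 1-cm strips counted to give % parent compound.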

[15] = tested on: Rattus norvegicus; test: Compound was evaluated for the lipid soluble radioactivity extracted from rat liver at 0.5 hr after intravenous administration.; assay type: functional; how it was run: as §3
[16] = tested on: Rattus norvegicus; test: Compound was evaluated for the lipid soluble radioactivity extracted from rat liver at 24 hr after intravenous administration.; assay type: functional; how it was run: as §3
[17] = tested on: Rattus norvegicus; test: Compound was evaluated for the lipid soluble radioactivity extracted from rat plasma at 0.5 hr after intravenous administration.; assay type: functional; how it was run: as §3
[18] = tested on: Rattus norvegicus; test: Liver radioactivity after iv administration of compound (24 h) in rats; assay type: functional, organism-based
How it was run: (§4)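 Rats (3-5 per time point) dosed iv with about 5-30 μCi (9-83 μg) of 125I-labeled compound in saline containing Tween-20. Killed by exsanguination under ether at 5 min, 30 min or 24 h. Liver removed, minced, blotted and counted. Values are % administered dose per organ, based on each animal's actual liver weight, ± SEM.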

[19] = tested on: Rattus norvegicus; test: Liver radioactivity after iv administration of compound (30 min) in rats; assay type: functional, organism-based; how it was run: as §4
[20] = tested on: Rattus norvegicus; test: Liver radioactivity after iv administration of compound (5 min) in rats; assay type: functional, organism-based; how it was run: as §4
[21] = tested on: Rattus norvegicus; test: Compound (125I labeled) was evaluated for the total radioactivity in albumin 5 min after intravenous administration.; assay type: functional; parameters: concentration or dose not given beside the values
How it was run: (§5)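 Rat plasma taken 5 or 30 min after iv dosing of 125I-labeled compound (saline/Tween-20) and run on polyacrylamide gel electrophoresis. Gels sectioned and each section gamma-counted. Radioactivity in each band (stacking gel, lipoproteins, albumin, below-albumin) is given as % of total radioactivity applied to the gel.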

[22] = tested on: Rattus norvegicus; test: Evaluated for the total radioactivity in below albumin at 30 min after intravenous administration.; assay type: functional; how it was run: as §5
[23] = tested on: Rattus norvegicus; test: Compound (125I labeled) was evaluated for the total radioactivity in high-density lipoprotein 5 min after intravenous administration.; assay type: functional; how it was run: as §5
[24] = tested on: Rattus norvegicus; test: Compound (125I labeled) was evaluated for the total radioactivity in high-density lipoprotein, at 30 min after intravenous administration.; assay type: functional; how it was run: as §5
[25] = tested on: Rattus norvegicus; test: Compound (125I labeled) was evaluated for the total radioactivity in low-density lipoprotein 5 min after intravenous administration.; assay type: functional; parameters: concentration or dose not given beside the values; how it was run: as §5
[26] = tested on: Rattus norvegicus; test: Compound (125I labeled) was evaluated for the total radioactivity in low-density lipoprotein, at 30 min after intravenous administration.; assay type: functional; how it was run: as §5
[27] = tested on: Rattus norvegicus; test: Compound (125I labeled) was evaluated for the total radioactivity in stacking gel at 30 min after intravenous administration.; assay type: functional; how it was run: as §5
[28] = tested on: Rattus norvegicus; test: Compound (125I labeled)was evaluated for the total radioactivity in stacking gel 5 min after intravenous administration.; assay type: functional; how it was run: as §5
[29] = tested on: Rattus norvegicus; test: Compound (125I labeled) was evaluated for the total radioactivity in albumin at 30 min after intravenous administration.; assay type: functional; parameters: concentration or dose not given beside the values; how it was run: as §5
[30] = tested on: Rattus norvegicus; test: (§6) Biodistribution in Rat liver after 30 minutes of iv administration; per g of tissue; assay type: ADME, organism-based; conditions: in vivo, 0.5 h; how it was run: as §1
[31] = tested on: Rattus norvegicus; test: Biodistribution in Rat lung after 24 hours of iv administration; per g of tissue; assay type: ADME, organism-based; conditions: in vivo; how it was run: as §1
[32] = tested on: Rattus norvegicus; test: Biodistribution in Rat lung after 30 minutes of iv administration; per g of tissue; assay type: ADME, organism-based; conditions: in vivo, 0.5 h; how it was run: as §1
[33] = tested on: Rattus norvegicus; test: Biodistribution in Rat lung after 5 minutes of iv administration; per g of tissue; assay type: ADME, organism-based; conditions: in vivo; how it was run: as §1
[34] = tested on: Rattus norvegicus; test: Biodistribution in Rat blood after 24 hours of iv administration; per g of tissue; assay type: ADME, organism-based; conditions: in vivo; how it was run: as §1
[35] = tested on: Rattus norvegicus; test: Biodistribution in Rat blood after 5 minutes of iv administration; per g of tissue; assay type: ADME, organism-based; conditions: in vivo; how it was run: as §1
[36] = tested on: Rattus norvegicus; test: Biodistribution in Rat heart after 24 hours of iv administration; per g of tissue; assay type: ADME, organism-based; conditions: in vivo; how it was run: as §1
[37] = tested on: Rattus norvegicus; test: Biodistribution in Rat heart after 30 minutes of iv administration; per g of tissue; assay type: ADME, organism-based; conditions: in vivo, 0.5 h; how it was run: as §1
[38] = tested on: Rattus norvegicus; test: Biodistribution in Rat heart after 5 minutes of iv administration; per g of tissue; assay type: ADME, organism-based; conditions: in vivo; how it was run: as §1
[39] = tested on: Rattus norvegicus; test: Biodistribution in Rat liver after 24 hours of iv administration; per g of tissue; assay type: ADME, organism-based; conditions: in vivo; how it was run: as §1
[40] = tested on: Rattus norvegicus; test: as §6; assay type: ADME, organism-based; conditions: in vivo, 0.5 h; how it was run: as §1; remark: listed apart in the source
[41] = tested on: Rattus norvegicus; test: Compound (125I labeled) was evaluated for the total radioactivity in stacking gel 5 min after intravenous administration.; assay type: functional; how it was run: as §5
[42] = tested on: Rattus norvegicus; test: Biodistribution in Rat liver after 5 minutes of iv administration; per g of tissue; assay type: ADME, organism-based; conditions: in vivo; how it was run: as §1
[43] = tested on: Rattus norvegicus; test: Biodistribution in Rat blood after 30 minutes of iv administration; per g of tissue; assay type: ADME, organism-based; conditions: in vivo, 0.5 h; how it was run: as §1

SMILES | Extracted [14] | Parent compound [14] | Extracted [15] | Parent compound [15] | Extracted [16] | Parent compound [16] | Extracted [17] | Parent compound [17] | Radioactivity [18] | Radioactivity [19] | Radioactivity [20] | Total radioactivity [21] | Total radioactivity [22] | Total radioactivity [23] | Total radioactivity [24] | Total radioactivity [25] | Total radioactivity [26] | Total radioactivity [27] | Total radioactivity [29] | other results
CCC(Cc1c(I)cc(I)c(N)c1I)C(=O)OCC(COC(=O)C(CC)Cc1c(I)cc(I)c(N)c1I)OC(=O)C(CC)Cc1c(I)cc(I)c(N)c1I (stereo unspecified) | 83.4% | 75.1% | 89% | 92.9% | 91.7% | 92.3% | 90.5% | 89.1% | 66.8 | 26 | 22.4 | 2.9% | 0.3% and 1.9% | 48.2% | 55.8% | 33.4% | 27% | 9.9% | 5.3% | Biodistribution [1]: 0.67%; Biodistribution [2]: 0.87% and 3.57%; Biodistribution [3]: 0.58%; Biodistribution [4]: 1.49%; Biodistribution [5]: 0.14%; Biodistribution [6]: 3.31%; Biodistribution [7]: 6.95%; Biodistribution [8]: 0.1%; Biodistribution [9]: 0.39%; Biodistribution [10]: 0.97%; Biodistribution [11]: 0.18% and 9.19%; Biodistribution [12]: 2.79%; Biodistribution [13]: 2.79%; Total radioactivity [28]: 15.2%
CCCCCCCCCCCCCCCC(=O)OC(COC(=O)C(CC)Cc1c(I)cc(I)c(N)c1I)COC(=O)C(CC)Cc1c(I)cc(I)c(N)c1I (stereo unspecified) | 82.1% | 77.4% | 88.4% | 86% | 93.9% | 91.7% | 86% | 82.6% | 52.1 | 30.2 | 18.4 | 3.2% | 0.1% and 0.3% | 55.1% | 59.7% | 35.4% | 29.7% | 6.8% | 3.4% | Biodistribution [30]: 4.54%; Biodistribution [31]: 0.33%; Biodistribution [32]: 1.1%; Biodistribution [33]: 1.49%; Biodistribution [34]: 0.54%; Biodistribution [35]: 7.44%; Biodistribution [36]: 0.21%; Biodistribution [37]: 0.66%; Biodistribution [38]: 0.87%; Biodistribution [39]: 0.26% and 0.33%; Biodistribution [40]: 4.54%; Total radioactivity [41]: 6.2%; Biodistribution [42]: 0.84% and 2.9%; Biodistribution [43]: 5.17%
